Source: ChEMBL document CHEMBL4732211, “Multifunctional agents based on benzoxazolone as promising therapeutic drugs for diabetic nephropathy” (Eur J Med Chem, 2021)
Calls of active or inactive are those of the source. The calls are words filed in the database; no cut-off is given here.

Molecular target: Aldo-keto reductase family 1 member B1 (Rattus norvegicus, UniProt P07943)
Assay: Inhibition of Wistar rat lens ALR2 assessed as reduction in NADPH oxidation using D,L-glyceraldehyde and NADPH as substrate preincubated for 10 mins followed by substrate addition and measured for 4 mins by spectrophotometric analysis
Format: tissue-based
Conditions: not given

IC50 [µM]	SMILES
0.387	O=C(O)Cn1c(=O)oc2c(-c3ccc(O)c(O)c3)cccc21
0.149	O=C(O)Cn1c(=O)oc2c(-c3ccccc3)cccc21
0.0106	COc1ccc(/C=C/c2cccc3c2oc(=O)n3CC(=O)O)cc1
0.0547	O=C(O)Cn1c(=O)oc2c(/C=C/c3ccccc3)cccc21
0.0245	O=C(O)Cn1c(=O)oc2c(-c3ccc(CO)cc3)cccc21
0.0465	O=C(O)Cn1c(=O)oc2cc(/C=C/c3ccc(O)cc3)ccc21
0.0754	O=C(O)Cn1c(=O)oc2c(-c3ccc(-c4ccccc4)cc3)cccc21
55	O=C(O)Cn1c(=O)oc2cccc(/C=C/c3ccccc3)c21
0.023	O=C(O)Cn1c(=O)oc2c(-c3ccc(-c4ccc5ccccc5c4)cc3)cccc21
0.0657	O=C(O)Cn1c(=O)oc2cc(/C=C/c3ccccc3)ccc21
0.125	COc1ccc(CCc2cccc3c2oc(=O)n3CC(=O)O)cc1
0.0338	COc1ccc(/C=C/c2cccc3c2oc(=O)n3CC(=O)O)cc1OC
0.0224	O=C(O)Cn1c(=O)oc2c(-c3ccc(-c4cccc5ccccc45)cc3)cccc21
0.143	O=C(O)Cn1c(=O)oc2c(/C=C/c3ccc(C(F)(F)F)cc3)cccc21
0.0212	CC(C)(C)c1ccc(-c2cccc3c2oc(=O)n3CC(=O)O)cc1
0.0635	COc1ccc(-c2cccc3c2oc(=O)n3CC(=O)O)cc1OC
0.0855	COc1ccc(-c2cccc3c2oc(=O)n3CC(=O)O)c(OC)c1
0.0454	O=C(O)Cn1c(=O)oc2c(/C=C/c3ccc(O)c(O)c3)cccc21
0.226	O=C(O)Cn1c(=O)oc2ccc(/C=C/c3ccccc3)cc21
0.0348	O=C(O)Cn1c(=O)oc2c(/C=C/c3ccc(O)cc3)cccc21
0.0238	COc1ccc(-c2cccc3c2oc(=O)n3CC(=O)O)cc1
0.0901	COc1cc(CCc2cccc3c2oc(=O)n3CC(=O)O)ccc1O
0.0097	O=C(O)Cn1c(=O)oc2c(-c3ccc(C(F)(F)F)cc3)cccc21

Molecular target: Aldo-keto reductase family 1 member A1 (Rattus norvegicus, UniProt P51635)
Assay: Inhibition of Wistar rat kidney ALR1 assessed as reduction in NADPH oxidation using sodium D-glucuronate and NADPH as substrate preincubated for 10 mins followed by substrate addition and measured for 4 mins by spectrophotometric analysis
Format: tissue-based
Conditions: not given

Chain of Aldo-keto reductase family 1 member A1 (P51635 whole entry, looked up): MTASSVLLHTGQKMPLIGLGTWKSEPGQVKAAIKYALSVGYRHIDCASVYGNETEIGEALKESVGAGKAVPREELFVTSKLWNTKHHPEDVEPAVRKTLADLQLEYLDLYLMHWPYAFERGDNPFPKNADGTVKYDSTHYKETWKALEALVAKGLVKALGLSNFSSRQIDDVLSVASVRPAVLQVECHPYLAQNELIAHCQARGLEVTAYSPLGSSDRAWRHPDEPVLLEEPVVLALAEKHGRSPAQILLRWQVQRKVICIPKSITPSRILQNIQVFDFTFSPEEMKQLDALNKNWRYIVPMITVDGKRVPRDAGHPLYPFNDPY

IC50 [µM]	SMILES
6.6	O=C(O)Cn1c(=O)oc2c(-c3ccc(O)c(O)c3)cccc21
447	O=C(O)Cn1c(=O)oc2c(-c3ccccc3)cccc21
6.3	COc1ccc(/C=C/c2cccc3c2oc(=O)n3CC(=O)O)cc1
1700	O=C(O)Cn1c(=O)oc2c(/C=C/c3ccccc3)cccc21
30.9	O=C(O)Cn1c(=O)oc2c(-c3ccc(CO)cc3)cccc21
575	O=C(O)Cn1c(=O)oc2cc(/C=C/c3ccc(O)cc3)ccc21
6.2	O=C(O)Cn1c(=O)oc2c(-c3ccc(-c4ccccc4)cc3)cccc21
363	O=C(O)Cn1c(=O)oc2cccc(/C=C/c3ccccc3)c21
8.9	O=C(O)Cn1c(=O)oc2c(-c3ccc(-c4ccc5ccccc5c4)cc3)cccc21
2.57	O=C(O)Cn1c(=O)oc2cc(/C=C/c3ccccc3)ccc21
174	COc1ccc(CCc2cccc3c2oc(=O)n3CC(=O)O)cc1
29.5	COc1ccc(/C=C/c2cccc3c2oc(=O)n3CC(=O)O)cc1OC
45.7	O=C(O)Cn1c(=O)oc2c(-c3ccc(-c4cccc5ccccc45)cc3)cccc21
2880	O=C(O)Cn1c(=O)oc2c(/C=C/c3ccc(C(F)(F)F)cc3)cccc21
174	CC(C)(C)c1ccc(-c2cccc3c2oc(=O)n3CC(=O)O)cc1
32.4	COc1ccc(-c2cccc3c2oc(=O)n3CC(=O)O)cc1OC
72.4	COc1ccc(-c2cccc3c2oc(=O)n3CC(=O)O)c(OC)c1
0.79	O=C(O)Cn1c(=O)oc2c(/C=C/c3ccc(O)c(O)c3)cccc21
17.4	O=C(O)Cn1c(=O)oc2ccc(/C=C/c3ccccc3)cc21
67.6	O=C(O)Cn1c(=O)oc2c(/C=C/c3ccc(O)cc3)cccc21
1.05	COc1ccc(-c2cccc3c2oc(=O)n3CC(=O)O)cc1
15.5	COc1cc(CCc2cccc3c2oc(=O)n3CC(=O)O)ccc1O
14.4	O=C(O)Cn1c(=O)oc2c(-c3ccc(C(F)(F)F)cc3)cccc21

Species: Rattus norvegicus
Assay: Selectivity index, ratio of IC50 for Wistar rat kidney ALR1 to IC50 for Wistar rat lens ALR2
Conditions: not given
How it was run: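 Aldose reductases (ALR2, ALR1) prepared from Wistar rats (200-250 g). NADPH loss followed at 340 nm for 4 min after substrate start, following 10 min preincubation. ALR2: pH 6.2 phosphate, 30 °C, NADPH 0.10 mM, D,L-glyceraldehyde 10 mM. ALR1: pH 7.2, 37 °C, NADPH 0.12 mM, D-glucuronate 20 mM. 0.5% DMSO; non-enzymatic rate subtracted. IC50 from log dose-response with ≥3 concentrations (20-80% inhibition), triplicate.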

Ratio IC50	SMILES
17	O=C(O)Cn1c(=O)oc2c(-c3ccc(O)c(O)c3)cccc21
3000	O=C(O)Cn1c(=O)oc2c(-c3ccccc3)cccc21
594	COc1ccc(/C=C/c2cccc3c2oc(=O)n3CC(=O)O)cc1
31000	O=C(O)Cn1c(=O)oc2c(/C=C/c3ccccc3)cccc21
1260	O=C(O)Cn1c(=O)oc2c(-c3ccc(CO)cc3)cccc21
12400	O=C(O)Cn1c(=O)oc2cc(/C=C/c3ccc(O)cc3)ccc21
82	O=C(O)Cn1c(=O)oc2c(-c3ccc(-c4ccccc4)cc3)cccc21
6.6	O=C(O)Cn1c(=O)oc2cccc(/C=C/c3ccccc3)c21
387	O=C(O)Cn1c(=O)oc2c(-c3ccc(-c4ccc5ccccc5c4)cc3)cccc21
39	O=C(O)Cn1c(=O)oc2cc(/C=C/c3ccccc3)ccc21
1390	COc1ccc(CCc2cccc3c2oc(=O)n3CC(=O)O)cc1
873	COc1ccc(/C=C/c2cccc3c2oc(=O)n3CC(=O)O)cc1OC
2040	O=C(O)Cn1c(=O)oc2c(-c3ccc(-c4cccc5ccccc45)cc3)cccc21
20100	O=C(O)Cn1c(=O)oc2c(/C=C/c3ccc(C(F)(F)F)cc3)cccc21
8200	CC(C)(C)c1ccc(-c2cccc3c2oc(=O)n3CC(=O)O)cc1
510	COc1ccc(-c2cccc3c2oc(=O)n3CC(=O)O)cc1OC
847	COc1ccc(-c2cccc3c2oc(=O)n3CC(=O)O)c(OC)c1
17	O=C(O)Cn1c(=O)oc2c(/C=C/c3ccc(O)c(O)c3)cccc21
77	O=C(O)Cn1c(=O)oc2ccc(/C=C/c3ccccc3)cc21
1940	O=C(O)Cn1c(=O)oc2c(/C=C/c3ccc(O)cc3)cccc21
44	COc1ccc(-c2cccc3c2oc(=O)n3CC(=O)O)cc1
172	COc1cc(CCc2cccc3c2oc(=O)n3CC(=O)O)ccc1O
1480	O=C(O)Cn1c(=O)oc2c(-c3ccc(C(F)(F)F)cc3)cccc21

Test system: not listed separately
Assay: Antioxidant activity assessed as DPPH radical scavenging activity at 10 uM after 30 mins by spectrophotometric analysis
Format: functional
Conditions: not given
How it was run: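 DPPH in methanol (1 mL, 0.025 mg/mL) plus methanol 1.9 mL and compound in methanol, final 100, 50 and 10 µM; absorbance at 517 nm. Scavenging % = 1 − (A_sample − A_blank)/A_control, where the blank is compound without DPPH. Trolox reference.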

SMILES	Activity [%]
O=C(O)Cn1c(=O)oc2c(-c3ccc(O)c(O)c3)cccc21	61.7
O=C(O)Cn1c(=O)oc2c(/C=C/c3ccc(O)c(O)c3)cccc21	22.7
O=C(O)Cn1c(=O)oc2c(/C=C/c3ccc(O)cc3)cccc21	22.7
COc1cc(CCc2cccc3c2oc(=O)n3CC(=O)O)ccc1O	22.7

Test system: Mus musculus
Assay: Inhibition of polyol pathway in STZ-induced Kunming mouse model of diabetes assessed as decrease in sorbitol level in kidney cortex at 80 mg/kg, po administered daily via gavage for 8 weeks and measured at 6 hrs post-final drug dose by fluorospectrophotometric analysis
Format: functional
Conditions: not given

SMILES	inhibition
CC(/C=C1\SC(=S)N(CC(=O)O)C1=O)=C\c1ccccc1	Active
CN(C)C(=N)NC(=N)N [METFORMIN]	inactive

Test system: Mus musculus
Assay: Antioxidant activity in STZ-induced diabetic Kunming mouse assessed as reduction in liver MDA level at 80 mg/kg, po administered daily via gavage for 8 weeks and measured at 6 hrs post-final drug dose relative to STZ-treated group
Format: functional
Conditions: 1344 h

SMILES	inhibition in vivo at 80 mg/kg [%]
CC(/C=C1\SC(=S)N(CC(=O)O)C1=O)=C\c1ccccc1	65
CN(C)C(=N)NC(=N)N [METFORMIN]	43

Test system: Mus musculus
Assay: Reno-protective activity in STZ-induced Kunming mouse model of diabetes assessed as reduction in albumin to creatinine ratio at 80 mg/kg, po administered daily via gavage for 8 weeks
Format: functional
Conditions: not given

SMILES	Activity	inhibition
CC(/C=C1\SC(=S)N(CC(=O)O)C1=O)=C\c1ccccc1	inactive	–
CN(C)C(=N)NC(=N)N [METFORMIN]	–	Active

Test system: Mus musculus
Assay: Antidiabetic activity in STZ-induced Kunming mouse model of diabetes assessed as reduction in blood glucose level at 80 mg/kg, po administered QD via gavage for 4 weeks and measured at week 2 to 4
Format: functional, organism-based
Conditions: time 2-4 weeks

SMILES	Activity
CC(/C=C1\SC(=S)N(CC(=O)O)C1=O)=C\c1ccccc1	inactive

Test system: Mus musculus
Assay: Reno-protective activity in STZ-induced Kunming mouse model of diabetes assessed as reduction in urinary total protein excretion at 80 mg/kg, po administered daily via gavage for 8 weeks and measured at week 4 relative to control
Format: functional
Conditions: 672 h, time 4 weeks

SMILES	inhibition in vivo at 80 mg/kg [%]
CN(C)C(=N)NC(=N)N [METFORMIN]	6

Same assay, conditions: time 4.0 weeks

SMILES	Activity
CC(/C=C1\SC(=S)N(CC(=O)O)C1=O)=C\c1ccccc1	inactive

Test system: Mus musculus
Assay: Reno-protective activity in STZ-induced Kunming mouse model of diabetes assessed as reduction in urinary total protein excretion at 80 mg/kg, po administered daily via gavage for 8 weeks and measured at week 6 relative to control
Format: functional
Conditions: 1008 h, time 6 weeks

SMILES	inhibition in vivo at 80 mg/kg [%]
CN(C)C(=N)NC(=N)N [METFORMIN]	41

Same assay, conditions: time 6.0 weeks

SMILES	Activity
CC(/C=C1\SC(=S)N(CC(=O)O)C1=O)=C\c1ccccc1	inactive

Test system: Mus musculus
Assay: Reno-protective activity in STZ-induced Kunming mouse model of diabetes assessed as reduction in urinary total protein excretion at 80 mg/kg, po administered daily via gavage for 8 weeks and measured at week 8 relative to control
Format: functional
Conditions: not given

SMILES	Activity
CC(/C=C1\SC(=S)N(CC(=O)O)C1=O)=C\c1ccccc1	inactive

Same assay, conditions: 1344 h

SMILES	inhibition in vivo at 80 mg/kg [%]
CN(C)C(=N)NC(=N)N [METFORMIN]	18
